From ChEMBL document CHEMBL1134320, “Structure of protein tyrosine phosphatase 1B in complex with inhibitors bearing two phosphotyrosine mimetics” (J Med Chem, 2001)

What was measured:
[1] = target: T1, Tyrosine-protein phosphatase non-receptor type 1 (Homo sapiens, UniProt P18031); test: Binding affinity towards the binding site in PTP1B enzyme
T1 sequence (P18031 whole entry): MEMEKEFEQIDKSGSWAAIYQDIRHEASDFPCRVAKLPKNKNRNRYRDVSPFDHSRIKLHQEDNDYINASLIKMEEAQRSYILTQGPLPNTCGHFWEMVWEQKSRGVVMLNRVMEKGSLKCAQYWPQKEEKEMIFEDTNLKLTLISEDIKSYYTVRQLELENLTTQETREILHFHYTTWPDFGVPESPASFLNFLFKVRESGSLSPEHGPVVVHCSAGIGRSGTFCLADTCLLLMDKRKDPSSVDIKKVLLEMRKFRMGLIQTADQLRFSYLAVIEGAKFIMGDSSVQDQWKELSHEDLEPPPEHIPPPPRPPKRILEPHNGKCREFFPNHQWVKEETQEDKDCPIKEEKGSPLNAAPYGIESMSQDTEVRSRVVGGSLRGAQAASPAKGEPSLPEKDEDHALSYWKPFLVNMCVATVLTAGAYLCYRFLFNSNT

[2] = target: T2, Tyrosine-protein phosphatase non-receptor type 2 (Homo sapiens, UniProt P17706); test: Inhibitory activity against Protein tyrosine phosphatase TCPTP.
T2 sequence (P17706 whole entry): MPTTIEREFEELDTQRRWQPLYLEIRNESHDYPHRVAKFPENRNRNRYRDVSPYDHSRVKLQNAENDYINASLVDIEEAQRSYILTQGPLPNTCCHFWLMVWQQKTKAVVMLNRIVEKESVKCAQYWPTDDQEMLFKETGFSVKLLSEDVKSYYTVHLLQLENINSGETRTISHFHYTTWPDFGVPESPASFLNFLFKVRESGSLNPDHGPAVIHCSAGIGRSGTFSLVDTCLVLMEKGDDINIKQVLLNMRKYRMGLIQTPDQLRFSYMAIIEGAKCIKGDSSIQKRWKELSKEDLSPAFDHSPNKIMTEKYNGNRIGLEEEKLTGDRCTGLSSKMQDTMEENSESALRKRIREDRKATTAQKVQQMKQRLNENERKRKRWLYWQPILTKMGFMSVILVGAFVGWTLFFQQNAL
How it was run: (§1)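 Phosphatase activity was read with 3,6-fluorescein diphosphate (FDP) as substrate, at roughly the KM concentration for each enzyme. IC50 came from 10 inhibitor concentrations fitted to a four-parameter equation, with errors under 10%. Constructs: flag-PTP1B (1–320); flag-CD45 intracellular domain; GST-PTPβ, GST-SHP1 and GST-SHP2; human recombinant TCPTP from E. coli; flag-CDC25a from baculovirus-infected Sf9 cells.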

[3] = target: T3, Tyrosine-protein phosphatase non-receptor type 11 (Homo sapiens, UniProt Q06124); test: Inhibitory activity against Protein tyrosine phosphatase SHP-2.; how it was run: as §1
T3 sequence (Q06124 whole entry): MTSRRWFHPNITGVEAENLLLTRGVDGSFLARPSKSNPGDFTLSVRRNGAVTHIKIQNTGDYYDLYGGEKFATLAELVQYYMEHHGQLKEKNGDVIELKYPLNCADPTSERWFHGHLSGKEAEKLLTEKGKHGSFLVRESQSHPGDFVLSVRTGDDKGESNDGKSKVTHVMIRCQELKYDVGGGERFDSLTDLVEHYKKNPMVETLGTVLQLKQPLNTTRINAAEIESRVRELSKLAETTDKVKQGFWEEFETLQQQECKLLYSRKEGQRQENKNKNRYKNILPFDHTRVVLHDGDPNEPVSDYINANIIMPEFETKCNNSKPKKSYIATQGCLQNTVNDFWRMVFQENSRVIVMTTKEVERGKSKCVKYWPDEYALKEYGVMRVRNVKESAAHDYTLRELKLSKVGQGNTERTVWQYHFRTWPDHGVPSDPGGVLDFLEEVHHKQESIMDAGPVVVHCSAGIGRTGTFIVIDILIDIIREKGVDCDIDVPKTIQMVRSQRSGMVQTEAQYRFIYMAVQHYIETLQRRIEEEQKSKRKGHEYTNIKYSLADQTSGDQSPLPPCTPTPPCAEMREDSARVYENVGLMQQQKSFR

[4] = target: T1, Tyrosine-protein phosphatase non-receptor type 1; test: Inhibitory activity against Protein tyrosine phosphatase 1B (PTP1B).
How it was run: as §1, with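 “enzyme.” for “enzyme. IC50 came from 10 inhibitor concentrations fitted to a four-parameter equation, with errors under 10%.”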

[5] = target: Tyrosine-protein phosphatase non-receptor type 6 (Homo sapiens, UniProt P29350); test: Inhibitory activity against Protein tyrosine phosphatase SHP-1.; how it was run: as §1
[6] = target: T1, Tyrosine-protein phosphatase non-receptor type 1; test: Binding affinity towards the site of PTP1B enzyme
[7] = target: Receptor-type tyrosine-protein phosphatase beta (Homo sapiens, UniProt P23467); test: Inhibitory activity against Protein tyrosine phosphatase PTPbeta.; how it was run: as §1
[8] = target: T4, Receptor-type tyrosine-protein phosphatase C (Homo sapiens, UniProt P08575); test: Inhibitory activity against Protein tyrosine phosphatase CD45.; how it was run: as §1
T4 sequence (P08575 whole entry): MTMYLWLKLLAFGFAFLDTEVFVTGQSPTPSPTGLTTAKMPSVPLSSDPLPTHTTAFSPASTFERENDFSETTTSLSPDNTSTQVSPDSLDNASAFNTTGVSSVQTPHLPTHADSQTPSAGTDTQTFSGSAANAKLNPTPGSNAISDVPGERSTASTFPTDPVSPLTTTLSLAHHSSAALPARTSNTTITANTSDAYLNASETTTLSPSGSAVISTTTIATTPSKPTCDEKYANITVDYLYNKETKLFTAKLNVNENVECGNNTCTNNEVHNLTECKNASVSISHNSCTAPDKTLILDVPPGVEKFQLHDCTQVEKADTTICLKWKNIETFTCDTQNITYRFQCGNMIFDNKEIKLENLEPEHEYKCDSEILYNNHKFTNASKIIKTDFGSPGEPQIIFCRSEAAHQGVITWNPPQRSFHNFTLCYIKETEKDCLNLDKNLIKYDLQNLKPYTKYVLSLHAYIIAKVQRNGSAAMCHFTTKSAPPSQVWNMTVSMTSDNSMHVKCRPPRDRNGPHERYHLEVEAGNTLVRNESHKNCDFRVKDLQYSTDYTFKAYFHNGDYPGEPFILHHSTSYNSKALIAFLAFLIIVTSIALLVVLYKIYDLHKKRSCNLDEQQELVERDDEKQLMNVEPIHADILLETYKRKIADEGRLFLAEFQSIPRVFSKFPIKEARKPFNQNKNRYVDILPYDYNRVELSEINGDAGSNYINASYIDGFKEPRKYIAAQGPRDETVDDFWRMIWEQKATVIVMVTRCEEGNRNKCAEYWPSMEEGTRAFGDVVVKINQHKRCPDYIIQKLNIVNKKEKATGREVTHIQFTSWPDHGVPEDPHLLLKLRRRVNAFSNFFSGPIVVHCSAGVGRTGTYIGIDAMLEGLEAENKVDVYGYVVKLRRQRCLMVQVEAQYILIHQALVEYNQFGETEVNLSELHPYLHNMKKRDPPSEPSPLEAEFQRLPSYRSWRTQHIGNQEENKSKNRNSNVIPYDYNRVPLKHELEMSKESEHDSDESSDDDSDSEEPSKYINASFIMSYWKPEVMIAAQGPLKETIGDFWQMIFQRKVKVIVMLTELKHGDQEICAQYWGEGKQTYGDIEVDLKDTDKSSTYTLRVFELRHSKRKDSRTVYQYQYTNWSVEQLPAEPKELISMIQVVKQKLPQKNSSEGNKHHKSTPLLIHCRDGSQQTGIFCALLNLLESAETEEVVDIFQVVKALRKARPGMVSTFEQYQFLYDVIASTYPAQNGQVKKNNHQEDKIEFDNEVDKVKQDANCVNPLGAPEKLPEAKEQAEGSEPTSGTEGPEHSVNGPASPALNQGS

[9] = target: T5, M-phase inducer phosphatase 1 (Homo sapiens, UniProt P30304); test: Inhibitory activity against Protein tyrosine phosphatase cell division cycle 25A; how it was run: as §1
T5 sequence (P30304 whole entry): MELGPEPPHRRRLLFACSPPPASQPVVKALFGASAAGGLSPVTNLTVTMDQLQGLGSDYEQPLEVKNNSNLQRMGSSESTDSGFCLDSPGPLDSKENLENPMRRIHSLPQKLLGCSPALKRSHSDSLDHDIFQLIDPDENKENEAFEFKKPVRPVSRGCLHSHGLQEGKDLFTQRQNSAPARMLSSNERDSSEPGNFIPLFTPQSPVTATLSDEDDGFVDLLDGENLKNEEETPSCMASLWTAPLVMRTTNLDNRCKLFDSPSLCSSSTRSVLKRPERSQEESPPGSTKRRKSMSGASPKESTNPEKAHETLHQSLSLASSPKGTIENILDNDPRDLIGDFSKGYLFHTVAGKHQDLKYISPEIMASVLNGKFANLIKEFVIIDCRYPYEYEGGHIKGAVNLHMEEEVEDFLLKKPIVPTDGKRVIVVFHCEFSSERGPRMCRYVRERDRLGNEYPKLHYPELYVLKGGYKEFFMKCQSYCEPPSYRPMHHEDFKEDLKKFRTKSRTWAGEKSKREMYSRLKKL

[10] = target: T6, Tyrosine-protein phosphatase non-receptor type 4 (Homo sapiens, UniProt P29074); test: Inhibitory activity against Protein tyrosine phosphatase PTPmeg-1.
T6 sequence (P29074 whole entry): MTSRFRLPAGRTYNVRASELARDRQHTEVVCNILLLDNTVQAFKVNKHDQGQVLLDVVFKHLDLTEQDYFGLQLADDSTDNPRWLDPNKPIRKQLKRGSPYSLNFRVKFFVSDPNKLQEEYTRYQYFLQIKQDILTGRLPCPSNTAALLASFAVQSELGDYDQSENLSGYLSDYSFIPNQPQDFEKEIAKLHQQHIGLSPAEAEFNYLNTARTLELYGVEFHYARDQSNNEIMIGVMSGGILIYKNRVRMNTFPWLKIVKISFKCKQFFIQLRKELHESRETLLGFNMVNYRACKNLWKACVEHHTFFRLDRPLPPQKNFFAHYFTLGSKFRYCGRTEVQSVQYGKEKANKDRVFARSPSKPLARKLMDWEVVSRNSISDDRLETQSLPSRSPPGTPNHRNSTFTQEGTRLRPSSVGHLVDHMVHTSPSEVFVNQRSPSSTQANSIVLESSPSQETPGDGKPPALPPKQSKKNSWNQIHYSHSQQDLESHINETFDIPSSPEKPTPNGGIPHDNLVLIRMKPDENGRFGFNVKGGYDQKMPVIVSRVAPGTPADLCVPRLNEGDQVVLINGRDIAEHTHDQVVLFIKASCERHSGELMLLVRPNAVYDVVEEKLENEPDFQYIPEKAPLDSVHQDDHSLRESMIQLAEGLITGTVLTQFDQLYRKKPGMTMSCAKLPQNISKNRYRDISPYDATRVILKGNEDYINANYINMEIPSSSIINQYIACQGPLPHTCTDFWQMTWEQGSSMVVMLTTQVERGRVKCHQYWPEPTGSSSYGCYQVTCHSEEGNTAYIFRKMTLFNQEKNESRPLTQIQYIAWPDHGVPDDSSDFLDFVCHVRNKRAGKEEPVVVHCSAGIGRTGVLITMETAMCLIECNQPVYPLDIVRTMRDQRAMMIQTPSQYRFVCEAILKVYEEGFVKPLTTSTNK

Chain of Receptor-type tyrosine-protein phosphatase beta (P23467 whole entry): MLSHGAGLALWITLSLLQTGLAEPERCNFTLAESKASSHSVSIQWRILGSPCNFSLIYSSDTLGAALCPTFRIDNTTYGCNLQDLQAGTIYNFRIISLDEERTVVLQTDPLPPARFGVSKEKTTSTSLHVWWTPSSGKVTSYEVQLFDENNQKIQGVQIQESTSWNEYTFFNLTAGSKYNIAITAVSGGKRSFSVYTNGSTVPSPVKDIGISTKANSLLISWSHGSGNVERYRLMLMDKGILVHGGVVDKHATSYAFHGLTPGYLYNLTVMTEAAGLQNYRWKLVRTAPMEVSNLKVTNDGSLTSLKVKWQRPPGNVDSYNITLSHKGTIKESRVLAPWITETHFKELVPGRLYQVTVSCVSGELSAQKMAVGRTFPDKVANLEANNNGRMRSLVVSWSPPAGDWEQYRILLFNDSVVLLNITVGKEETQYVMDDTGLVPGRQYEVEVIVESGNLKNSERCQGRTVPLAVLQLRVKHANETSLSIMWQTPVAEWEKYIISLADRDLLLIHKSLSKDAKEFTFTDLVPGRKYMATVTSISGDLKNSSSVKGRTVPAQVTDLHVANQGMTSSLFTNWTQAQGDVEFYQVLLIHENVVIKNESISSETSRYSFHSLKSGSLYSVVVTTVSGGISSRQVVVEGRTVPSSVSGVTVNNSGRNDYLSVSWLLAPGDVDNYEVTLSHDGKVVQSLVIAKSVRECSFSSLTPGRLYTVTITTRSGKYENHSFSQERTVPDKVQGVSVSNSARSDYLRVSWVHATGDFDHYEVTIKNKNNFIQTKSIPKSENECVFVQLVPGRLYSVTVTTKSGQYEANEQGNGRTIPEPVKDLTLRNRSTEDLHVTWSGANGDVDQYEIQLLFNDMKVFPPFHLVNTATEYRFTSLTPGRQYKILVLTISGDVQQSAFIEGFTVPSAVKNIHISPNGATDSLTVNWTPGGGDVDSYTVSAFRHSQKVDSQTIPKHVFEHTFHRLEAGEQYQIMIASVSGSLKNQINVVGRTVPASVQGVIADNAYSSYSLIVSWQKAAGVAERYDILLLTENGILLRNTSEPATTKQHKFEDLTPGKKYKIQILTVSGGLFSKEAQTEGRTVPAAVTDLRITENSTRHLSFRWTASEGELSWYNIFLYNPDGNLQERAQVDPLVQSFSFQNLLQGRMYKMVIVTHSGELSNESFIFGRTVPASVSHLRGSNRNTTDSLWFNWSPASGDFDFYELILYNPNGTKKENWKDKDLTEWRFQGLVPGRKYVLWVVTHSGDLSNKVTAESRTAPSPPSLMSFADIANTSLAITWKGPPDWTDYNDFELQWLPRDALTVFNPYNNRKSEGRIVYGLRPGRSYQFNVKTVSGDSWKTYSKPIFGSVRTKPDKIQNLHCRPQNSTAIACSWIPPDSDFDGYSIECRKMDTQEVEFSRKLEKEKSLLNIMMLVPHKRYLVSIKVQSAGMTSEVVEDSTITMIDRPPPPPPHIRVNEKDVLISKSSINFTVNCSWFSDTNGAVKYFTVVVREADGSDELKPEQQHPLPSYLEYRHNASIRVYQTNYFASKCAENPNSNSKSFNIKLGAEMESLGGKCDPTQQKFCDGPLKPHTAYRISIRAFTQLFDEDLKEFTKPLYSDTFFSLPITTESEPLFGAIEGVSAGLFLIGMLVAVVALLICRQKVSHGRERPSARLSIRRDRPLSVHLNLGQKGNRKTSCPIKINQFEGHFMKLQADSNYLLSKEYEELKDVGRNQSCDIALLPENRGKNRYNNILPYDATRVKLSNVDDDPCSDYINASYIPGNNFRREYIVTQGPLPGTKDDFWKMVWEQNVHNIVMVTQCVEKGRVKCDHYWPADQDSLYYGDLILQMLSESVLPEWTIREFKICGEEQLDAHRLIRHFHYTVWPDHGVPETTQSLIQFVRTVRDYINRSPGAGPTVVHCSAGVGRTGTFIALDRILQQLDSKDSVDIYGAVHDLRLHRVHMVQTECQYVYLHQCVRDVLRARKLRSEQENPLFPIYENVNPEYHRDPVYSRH
Chain of Tyrosine-protein phosphatase non-receptor type 6 (P29350 whole entry): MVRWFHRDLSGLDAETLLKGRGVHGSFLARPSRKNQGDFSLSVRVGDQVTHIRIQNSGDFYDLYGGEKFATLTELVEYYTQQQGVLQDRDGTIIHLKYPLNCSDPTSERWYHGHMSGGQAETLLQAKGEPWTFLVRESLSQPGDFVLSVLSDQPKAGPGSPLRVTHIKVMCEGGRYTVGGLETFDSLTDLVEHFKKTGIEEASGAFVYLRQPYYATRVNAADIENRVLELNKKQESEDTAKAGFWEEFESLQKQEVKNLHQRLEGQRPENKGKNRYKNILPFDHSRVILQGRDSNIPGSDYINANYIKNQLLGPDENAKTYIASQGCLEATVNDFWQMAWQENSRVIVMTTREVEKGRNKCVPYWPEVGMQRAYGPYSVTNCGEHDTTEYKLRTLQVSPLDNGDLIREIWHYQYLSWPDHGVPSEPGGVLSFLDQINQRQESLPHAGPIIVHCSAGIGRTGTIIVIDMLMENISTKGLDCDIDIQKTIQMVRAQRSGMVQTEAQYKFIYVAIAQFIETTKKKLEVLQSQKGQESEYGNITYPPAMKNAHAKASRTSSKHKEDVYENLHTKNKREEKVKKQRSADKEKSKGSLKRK

| SMILES | Ki [1] [µM] | IC50 [2] [µM] | IC50 [3] [µM] | IC50 [4] [µM] | IC50 [5] [µM] | Ki [6] [µM] | IC50 [7] [µM] | IC50 [8] [µM] | IC50 [9] [µM] | IC50 [10] [µM] |
| --- | --- | --- | --- | --- | --- | --- | --- | --- | --- | --- |
| O=C(CCc1ccc(C(F)(F)P(=O)(O)O)cc1)Nc1cc(NC(=O)CCc2ccc(C(F)(F)P(=O)(O)O)cc2)cc(C(=O)NCc2ccc(C(=O)O)cc2)c1 | 0.93 | – | – | – | – | – | – | – | – | – |
| O=P(O)(O)C(F)(F)c1ccc(CCCCc2ccc(C(F)(F)P(=O)(O)O)cc2)cc1 | – | 6.4 | 91 | 4.4 | 31 | 1.5 | 342 | 198 | – | – |
| O=P(O)(O)C(F)(F)c1ccc(COc2cccc(OCc3ccc(C(F)(F)P(=O)(O)O)cc3)c2)cc1 | – | 7.9 | 32 | 5.3 | 16 | – | 77 | 108 | 163 | – |
| O=P(O)(O)C(F)(F)c1ccc(COc2ccc(OCc3ccc(C(F)(F)P(=O)(O)O)cc3)cc2)cc1 | – | 4.6 | 16 | 4.2 | 6.3 | – | 15 | 14 | 30 | 146 |
| O=P(O)(O)C(F)(F)c1ccc(COc2ccccc2OCc2ccc(C(F)(F)P(=O)(O)O)cc2)cc1 | – | 3.2 | 60 | 1.7 | 15 | – | 77 | 42 | 163 | – |
| O=P(O)(O)C(F)(F)c1ccc(COCCOCc2ccc(C(F)(F)P(=O)(O)O)cc2)cc1 | – | 6.1 | 152 | 3.9 | 61 | – | 300 | 236 | – | – |
